Results published in ChEMBL document CHEMBL5096186, “Design, Synthesis, and Biological Evaluation of Novel Pyrimido[4,5-b]indole Derivatives Against Gram-Negative Multidrug-Resistant Pathogens” (J Med Chem, 2021).
Converted amounts (≈) assume the structure as drawn.

Tests used:
[1] = Metabolic stability in rat liver microsome assessed as elimination half life at 0.1 uM in presence of NADPH incubated upto 60 mins by LC-MS/MS analysis; assay type: ADME; conditions: liver microsomes, read-out: beta t1/2
Outline: (§1)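 Compound at 0.1 μM final, in 0.01% DMSO with 0.005% BSA. Incubated with rat or human liver microsomes at 0.33 mg/mL in 0.1 M Tris-HCl, pH 7.4, with 5 mM MgCl₂ and 1 mM NADPH, at 37 °C. Samples at 0, 7, 17, 30 and 60 min quenched with cold methanol and analysed by LC-MS/MS. Half-life, Cl_int and MF% derived as previously described.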

[2] = Metabolic stability in human liver microsome assessed as elimination half life at 0.1 uM in presence of NADPH incubated upto 60 mins by LC-MS/MS analysis; assay type: ADME; conditions: liver microsomes, read-out: beta t1/2; outline: as §1
[3] = AUC (0 to infinity) in Sprague-Dawley rat at 5 mg/kg, iv measured upto 24 hrs by LC-MS/MS analysis; assay type: ADME, organism-based; design: time < 24 hrs, dose 5 mg/kg, route iv; conditions: in vivo
Outline: (§2)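 Male Sprague-Dawley rats, n = 3 per group, single intravenous dose. For 4 mg/kg: 180–280 g rats, vehicle 5% DMSO + 5% EtOH + 40% PEG300 + 50% saline, blood from the retrobulbar vein at 0.05–24 h. For 5 and 20 mg/kg: 180–300 g rats, vehicle 5% DMSO + 5% solutol + 90% saline, sampled at 0.083–24 h. Plasma quantified by LC/MS/MS. Parameters from mean plasma concentration by noncompartmental analysis; values are mean ± standard deviation.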

[4] = Metabolic stability in rat liver microsome assessed as intrinsic clearance at 0.1 uM in presence of NADPH incubated upto 60 mins by LC-MS/MS analysis; assay type: ADME; conditions: microsomes, 1 h; outline: as §1
Acinetobacter baumannii [5] = test: Antibacterial activity against wild type Acinetobacter baumannii NCTC 13304 assessed as reduction in bacterial growth incubated for 18 to 20 hrs by CLSI based microdilution method; assay type: functional; conditions: time 18-20 hrs
Outline: (§3)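 Broth microdilution per CLSI. Compounds dissolved in DMSO (levofloxacin and meropenem in water) as 64 μg/mL stock, then serial twofold dilutions in broth giving 64 to 0.008 μg/mL. […] Clinical isolates tested as several strains per group; racemic GP-1 served as positive control; values given as MIC ranges.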

Pseudomonas aeruginosa [6] = test: Antibacterial activity against IMP4-producing multidrug resistant Pseudomonas aeruginosa assessed as reduction in bacterial growth incubated for 18 to 20 hrs by CLSI based microdilution method; assay type: functional; conditions: time 18-20 hrs; outline: as §3
Acinetobacter baumannii [7] = test: Antibacterial activity agains OXA23-producing multidrug resistant Acinetobacter baumannii assessed as reduction in bacterial growth incubated for 18 to 20 hrs by CLSI based microdilution method; assay type: functional; conditions: time 18-20 hrs; outline: as §3
Klebsiella pneumoniae [8] = test: Antibacterial activity against KPC2-producing multidrug resistant Klebsiella pneumoniae assessed as reduction in bacterial growth incubated for 18 to 20 hrs by CLSI based microdilution method; assay type: functional; conditions: time 18-20 hrs; outline: as §3
[9] = Volume of distribution at the steady state in Sprague-Dawley rat at 5 mg/kg, iv measured upto 24 hrs by LC-MS/MS analysis; assay type: ADME, organism-based; conditions: in vivo, read-out: Vdss; outline: as §2
Klebsiella pneumoniae [10] = test: Antibacterial activity agains wild type Klebsiella pneumoniae ATCC BAA-2470 assessed as reduction in bacterial growth incubated for 18 to 20 hrs by CLSI based microdilution method; assay type: functional; conditions: time 18-20 hrs; outline: as §3
Escherichia coli [11] = test: Antibacterial activity against multidrug resistant wild type Escherichia coli ATCC BAA-2340 assessed as reduction in bacterial growth incubated for 18 to 20 hrs by CLSI based microdilution method; assay type: functional; conditions: time 18-20 hrs; outline: as §3
[12] = MRT in Sprague-Dawley rat at 5 mg/kg, iv measured upto 24 hrs by LC-MS/MS analysis; assay type: ADME, organism-based; conditions: in vivo; outline: as §2
[13] = Metabolic stability in human liver microsome assessed as metabolic bioavailability at 0.1 uM in presence of NADPH incubated upto 60 mins by LC-MS/MS analysis; assay type: ADME; conditions: liver microsomes; outline: as §1
[14] = Metabolic stability in rat liver microsome assessed as metabolic bioavailability at 0.1 uM in presence of NADPH incubated upto 60 mins by LC-MS/MS analysis; assay type: ADME; conditions: liver microsomes; outline: as §1
[15] = Metabolic stability in human liver microsome assessed as intrinsic clearance at 0.1 uM in presence of NADPH incubated upto 60 mins by LC-MS/MS analysis; assay type: ADME; conditions: microsomes, 1 h; outline: as §1
Escherichia coli [16] = test: Antibacterial activity against multidrug resistant wild type Escherichia coli NCTC 13353 assessed as reduction in bacterial growth incubated for 18 to 20 hrs by CLSI based microdilution method; assay type: functional; conditions: time 18-20 hrs; outline: as §3
[17] = Clearance in Sprague-Dawley rat at 5 mg/kg, iv measured upto 24 hrs by LC-MS/MS analysis; assay type: ADME, organism-based; conditions: in vivo; outline: as §2
Klebsiella pneumoniae [18] = test: Antibacterial activity agains wild type Klebsiella pneumoniae ATCC BAA-1705 assessed as reduction in bacterial growth incubated for 18 to 20 hrs by CLSI based microdilution method; assay type: functional; conditions: time 18-20 hrs
Outline: (§4)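 CLSI broth microdilution. Compounds in DMSO (levofloxacin and meropenem in water), serial twofold dilutions in broth, 64 to 0.008 μg/mL. […] Results reported as MIC ranges across strains.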

Pseudomonas aeruginosa [19] = test: Antibacterial activity against wild type Pseudomonas aeruginosa ATCC 27853 assessed as reduction in bacterial growth incubated for 18 to 20 hrs by CLSI based microdilution method; assay type: functional; conditions: time 18-20 hrs; outline: as §4
Escherichia coli [20] = test: Antibacterial activity against ESBL-producing multidrug resistant Escherichia coli assessed as reduction in bacterial growth incubated for 18 to 20 hrs by CLSI based microdilution method; assay type: functional; conditions: time 18-20 hrs; outline: as §3
[21] = Elimination half life in Sprague-Dawley rat at 5 mg/kg, iv measured upto 24 hrs by LC-MS/MS analysis; assay type: ADME, organism-based; conditions: in vivo, read-out: beta t1/2 (converted); outline: as §2
Staphylococcus aureus = test: Antibacterial activity against methicillin-sensitive Staphylococcus aureus strains 15 1 to 4 assessed as reduction in bacterial growth incubated for 18 to 20 hrs by CLSI based microdilution method; assay type: functional; conditions: time 18-20 hrs; outline: as §3
Pseudomonas aeruginosa [22] = test: Antibacterial activity against multidrug resistant Pseudomonas aeruginosa strains 15 1 to 3 assessed as reduction in bacterial growth incubated for 18 to 20 hrs by CLSI based microdilution method; assay type: functional; conditions: time 18-20 hrs; outline: as §3
Escherichia coli [23] = test: Antibacterial activity against ESBL-producing Escherichia coli ATCC 35218 strains 15 1 to 3 assessed as reduction in bacterial growth incubated for 18 to 20 hrs by CLSI based microdilution method; assay type: functional; conditions: time 18-20 hrs; outline: as §4
Escherichia coli [24] = test: Antibacterial activity against Escherichia coli ATCC 35218 strains 15 1 to 3 assessed as reduction in bacterial growth incubated for 18 to 20 hrs by CLSI based microdilution method; assay type: functional; conditions: time 18-20 hrs; outline: as §4
[25] = Cytotoxicity against human HEK293 cells assessed as cell viability measured for 48 hrs by CCK-8 assay; assay type: toxicity, cell-based
Outline: (§5)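 Cells seeded at 1 × 10⁴ per well and grown for 48 h. Then exposed to test articles at 1–200 μM for another 48 h (n = 6). Viability by CCK-8 added for 2 h, absorbance read at 450 nm. CC50 calculated and reported as the mean.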

[26] = Cytotoxicity against human L02 cells assessed as cell viability measured for 48 hrs by CCK-8 assay; assay type: toxicity, cell-based; outline: as §5
[27] = biological target: Voltage-gated inwardly rectifying potassium channel KCNH2 (Homo sapiens, UniProt Q12809); test: Inhibition of hERG potassium channel assessed as […] at -80 mV holding potential incubated for 120 seconds by whole cell-automated voltage clamp analysis assay; assay type: toxicity
Outline: (§6)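 Automated whole-cell patch clamp, holding potential −80 mV. Voltage protocol applied every 20 s. Baseline set with external solution containing 0.1% DMSO and stabilised 3 min. Compound applied until steady state, at least 3 min, then washout. Maximum tested concentration 40 μM, or 3 μM for cisapride as positive control.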

[28] = biological target: hERG (KCNH2) potassium channel (Homo sapiens, UniProt Q12809); test: Inhibition of hERG potassium channel assessed as maximum inhibition rate at 40 uM at -80 mV holding potential incubated for 120 seconds by whole cell-automated voltage clamp analysis assay relative to control; assay type: toxicity; conditions: time 120 sec; outline: as §6
[29] = test system: Staphylococcus epidermidis; test: Antibacterial activity against methicillin-sensitive Staphylococcus epidermidis strains 15 1 to 4 assessed as reduction in bacterial growth incubated for 18 to 20 hrs by CLSI based microdilution method; assay type: functional; conditions: time 18-20 hrs; outline: as §3

Chain of hERG (KCNH2) potassium channel (Q12809 whole entry): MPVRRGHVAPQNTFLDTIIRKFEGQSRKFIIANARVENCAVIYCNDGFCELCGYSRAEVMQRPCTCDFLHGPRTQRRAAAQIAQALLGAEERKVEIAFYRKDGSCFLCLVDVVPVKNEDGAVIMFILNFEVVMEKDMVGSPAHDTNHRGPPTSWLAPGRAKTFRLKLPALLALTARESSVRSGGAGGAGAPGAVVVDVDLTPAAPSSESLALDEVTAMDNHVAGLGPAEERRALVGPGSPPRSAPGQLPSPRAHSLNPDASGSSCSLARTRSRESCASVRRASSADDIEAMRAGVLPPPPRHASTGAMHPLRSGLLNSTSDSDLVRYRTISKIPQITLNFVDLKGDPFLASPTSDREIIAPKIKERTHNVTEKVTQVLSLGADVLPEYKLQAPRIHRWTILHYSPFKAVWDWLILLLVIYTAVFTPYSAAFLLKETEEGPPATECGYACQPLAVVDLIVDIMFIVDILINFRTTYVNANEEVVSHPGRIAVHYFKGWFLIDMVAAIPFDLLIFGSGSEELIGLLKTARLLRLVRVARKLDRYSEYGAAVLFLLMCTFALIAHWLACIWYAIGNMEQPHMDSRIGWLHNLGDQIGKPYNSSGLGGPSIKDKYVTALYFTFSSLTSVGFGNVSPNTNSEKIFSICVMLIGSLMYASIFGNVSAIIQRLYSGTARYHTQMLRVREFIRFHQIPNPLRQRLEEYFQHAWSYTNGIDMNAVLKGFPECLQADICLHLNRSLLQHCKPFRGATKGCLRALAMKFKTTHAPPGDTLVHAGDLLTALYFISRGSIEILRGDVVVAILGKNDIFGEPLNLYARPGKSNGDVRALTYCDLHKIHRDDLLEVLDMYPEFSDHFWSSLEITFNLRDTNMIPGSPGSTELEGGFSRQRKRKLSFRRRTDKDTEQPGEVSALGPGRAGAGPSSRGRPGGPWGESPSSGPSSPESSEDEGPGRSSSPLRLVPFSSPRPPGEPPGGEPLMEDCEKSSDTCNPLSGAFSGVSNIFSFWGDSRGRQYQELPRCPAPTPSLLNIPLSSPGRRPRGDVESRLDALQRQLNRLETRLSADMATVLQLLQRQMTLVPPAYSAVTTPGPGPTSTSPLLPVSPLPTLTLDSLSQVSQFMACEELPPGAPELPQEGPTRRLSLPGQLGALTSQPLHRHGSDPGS
Chain of Voltage-gated inwardly rectifying potassium channel KCNH2 (Q12809 whole entry): as above

SMILES | AUC(0-inf) [3] [ng·h/mL] | MIC (Acinetobacter baumannii [5]) [µg/mL] | MIC (Pseudomonas aeruginosa [6]) [µg/mL] | MIC (Acinetobacter baumannii [7]) [µg/mL] | MIC (Klebsiella pneumoniae [8]) [µg/mL] | Vd [9] [L/kg] | MIC (Klebsiella pneumoniae [10]) [µg/mL] | MIC (Escherichia coli [11]) [µg/mL] | MRT [12] [h] | MIC (Escherichia coli [16]) [µg/mL] | clearance [17] [mL/min/kg] | MIC (Klebsiella pneumoniae [18]) [µg/mL] | MIC (Pseudomonas aeruginosa [19]) [µg/mL] | MIC (Escherichia coli [20]) [µg/mL] | half-life [21] [h] | also measured
[2H]C([2H])([2H])Nc1cc(F)cc2c1[nH]c1nc(Oc3cnc(C)nc3)nc(N3CC(=C(C)[C@@H](C)N)C3)c12 | 634 | 0.25 (≈ 0.554 µM) | 4 (≈ 8.86 µM) | 0.25 (≈ 0.554 µM) | 1 (≈ 2.21 µM) | 44.5 | 2 (≈ 4.43 µM) | 0.25 (≈ 0.554 µM) | 5.6 | 0.125 (≈ 0.277 µM) | 132 | 4 (≈ 8.86 µM) | 2 (≈ 4.43 µM) | 0.5 (≈ 1.11 µM) | 6.5 | half-life at 0.1 µM [1]: 9.8 min; half-life at 0.1 µM [2]: 2.98 h; CLH [4]: 215 mL/min/g; Fh at 1 h, 0.1 µM [13]: 62.6%; Fh at 1 h, 0.1 µM [14]: 17.2%; CLH [15]: 11.7 mL/min/g
C=CCC(CN)=C1CN(c2nc(Oc3cnc(C)nc3)nc3[nH]c4c(NC)cc(F)cc4c23)C1 | – | 0.25 (≈ 0.543 µM) | 8 (≈ 17.4 µM) | 0.25 (≈ 0.543 µM) | 2 (≈ 4.34 µM) | – | 2 (≈ 4.34 µM) | 0.5 (≈ 1.09 µM) | – | 0.25 (≈ 0.543 µM) | – | 4 (≈ 8.69 µM) | 4 (≈ 8.69 µM) | 0.5 (≈ 1.09 µM) | – | MIC (Staphylococcus aureus): < 0.008 µg/mL; MIC (Pseudomonas aeruginosa [22]): 1 µg/mL (≈ 2.17 µM); MIC (Escherichia coli [23]): 0.125 µg/mL (≈ 0.271 µM); MIC (Escherichia coli [24]): 0.06 µg/mL (≈ 0.13 µM); CC50 at 48 h [25]: 29 µM; CC50 at 48 h [26]: 6.99 µM; IC50 [27]: > 40 µM; inhibition at 2 min, 40 µM [28]: 49.1%; MIC [29]: < 0.008 µg/mL
CCNc1cc(F)cc2c1[nH]c1nc(Oc3cnc(C)nc3)nc(N3CC(=C(C)[C@@H](C)N)C3)c12 | 1290 | 2 (≈ 4.32 µM) | > 64 | 2 (≈ 4.32 µM) | > 8 | 16.7 | > 64 | 1 (≈ 2.16 µM) | 4.3 | 1 (≈ 2.16 µM) | 64.7 | > 64 | > 64 | 4 (≈ 8.65 µM) | 6.7 | –
